Assay results: ChEMBL document CHEMBL2034949, “Small Molecule Inhibitors of Regulator of G Protein Signalling (RGS) Proteins” (ACS Med Chem Lett, 2012)
Active and inactive are the calls of the source. The rule behind the calls is not given here.

Columns and labels:
[1] = Selectivity ratio of IC50 for RGS8 to IC50 RGS4
[2] = Aqueous solubility of the compound at 500 uM; assay type: physicochemical; details: buffer
[3] = target: Regulator of G-protein signaling 4 (Homo sapiens, UniProt P49798); experiment: Inhibition of RGS4 interaction with Galpha0 protein by flow cytometry protein interaction assay
Regulator of G-protein signaling 4, sequence (P49798 whole entry): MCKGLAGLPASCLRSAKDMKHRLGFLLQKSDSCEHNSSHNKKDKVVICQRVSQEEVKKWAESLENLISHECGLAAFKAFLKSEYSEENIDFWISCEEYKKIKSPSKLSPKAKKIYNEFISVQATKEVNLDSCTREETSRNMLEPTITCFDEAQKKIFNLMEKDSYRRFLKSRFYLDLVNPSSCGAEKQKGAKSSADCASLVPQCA
In short: (§1)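 Inhibition of Gαo binding to RGS4 or RGS8. IC50 taken as the average of two independent experiments.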

[4] = target: Muscarinic acetylcholine receptor M3 (Homo sapiens) (UniProt P20309); experiment: Activity at human muscarinic M3 receptor expressed in HEK293T cells assessed as increase in carbachol-induced intracellular calcium level at 10 uM after 30 to 45 mins by fluorimetry; assay type: functional, cell-based; details: HEK-293T
Muscarinic acetylcholine receptor M3 (Homo sapiens), sequence (P20309 whole entry, looked up): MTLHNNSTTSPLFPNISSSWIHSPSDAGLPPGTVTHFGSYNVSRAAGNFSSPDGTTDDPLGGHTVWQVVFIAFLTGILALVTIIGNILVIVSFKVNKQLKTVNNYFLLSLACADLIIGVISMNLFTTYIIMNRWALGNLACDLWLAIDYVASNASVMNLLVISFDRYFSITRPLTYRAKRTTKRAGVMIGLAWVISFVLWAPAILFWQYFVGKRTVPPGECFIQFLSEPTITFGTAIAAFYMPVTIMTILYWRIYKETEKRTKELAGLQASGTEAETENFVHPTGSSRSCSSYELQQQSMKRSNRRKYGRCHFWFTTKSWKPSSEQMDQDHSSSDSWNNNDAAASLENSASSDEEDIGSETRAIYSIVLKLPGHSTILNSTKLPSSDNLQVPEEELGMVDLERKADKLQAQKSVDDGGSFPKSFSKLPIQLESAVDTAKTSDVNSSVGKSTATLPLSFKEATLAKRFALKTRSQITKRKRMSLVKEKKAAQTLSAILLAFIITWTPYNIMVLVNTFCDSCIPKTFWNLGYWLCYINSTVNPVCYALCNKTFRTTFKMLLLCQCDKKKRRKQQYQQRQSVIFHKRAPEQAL
In short: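 HEK-293 cells stably expressing human M3 muscarinic receptor, plated overnight, loaded with Fluo4-NW for 30 min at 37 °C. Compound added at 10 uM final in 1% DMSO; baseline fluorescence read after 30-45 min, then carbachol injected (10 nM final). Intracellular Ca++ rise expressed as percent of baseline; triplicate determinations, DMSO control n=16.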

[5] = target: T1, Regulator of G-protein signaling 8 (Homo sapiens, UniProt P57771); experiment: Inhibition of RGS8 interaction with Galpha0 protein by flow cytometry protein interaction assay; in short: as §1
T1 sequence (P57771 whole entry): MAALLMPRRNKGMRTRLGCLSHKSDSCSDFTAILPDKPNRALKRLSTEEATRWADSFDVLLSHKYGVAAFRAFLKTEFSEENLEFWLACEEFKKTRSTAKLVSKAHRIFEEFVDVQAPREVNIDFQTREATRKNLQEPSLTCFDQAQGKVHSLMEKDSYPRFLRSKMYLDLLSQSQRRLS

Ratio IC50 [1] | Compound | also measured
2680 | CCn1sc(=O)n(CC(C)C)c1=O | solubility [2]: soluble
2020 | Cn1c(=O)sn(C(C)(C)C)c1=O | solubility [2]: soluble
1340 | Cc1ccc(Cn2c(=O)sn(-c3ccc(C)cc3)c2=O)cc1 | –
515 | COc1ccc(-n2sc(=O)n(Cc3ccccc3)c2=O)cc1 | –
445 | Cc1ccc(-n2sc(=O)n(C)c2=O)cc1 | –
519 | Cc1ccc(-n2sc(=O)n(Cc3ccccc3)c2=O)cc1 | –
239 | O=c1sn(-c2ccccc2)c(=O)n1Cc1ccccc1 | –
1000 | Cc1ccc(-n2sc(=O)n(Cc3cccc(Cl)c3)c2=O)cc1 | –
59 | Cc1cccc(-n2sc(=O)n(Cc3ccc(F)cc3)c2=O)c1 | –
842 | CCn1sc(=O)n(Cc2ccc(F)cc2)c1=O | –
1210 | CCCCn1sc(=O)n(C)c1=O | solubility [2]: soluble
366 | Cc1ccc(-n2sc(=O)n(Cc3ccc(F)cc3)c2=O)cc1 | IC50 [3]: 0.0301 µM; Activity [4]: Active; IC50 [5]: 11 µM
245 | O=c1sn(-c2cccc(Cl)c2)c(=O)n1Cc1ccc(F)cc1 | –
483 | CCCCn1c(=O)sn(-c2ccc(C)cc2)c1=O | –
558 | Cc1cccc(-n2sc(=O)n(Cc3ccccc3)c2=O)c1 | –
3090 | Cc1ccc(Cn2sc(=O)n(Cc3ccc(F)cc3)c2=O)cc1 | –
460 | Cc1ccc(-n2sc(=O)n(Cc3ccc(Cl)c(Cl)c3)c2=O)cc1 | –
2840 | Cc1ccc(Cn2sc(=O)n(Cc3ccccc3)c2=O)cc1 | –
1660 | CCn1sc(=O)n(C)c1=O | solubility [2]: soluble
2220 | CCCCn1c(=O)sn(C(C)(C)C)c1=O | solubility [2]: soluble

Ratio IC50 [1] | Compound | also measured
149 | O=c1sn(-c2ccc(Cl)c(Cl)c2)c(=O)n1Cc1ccccc1 | –
550 | Cc1ccc(-n2sc(=O)n(CC(C)C)c2=O)cc1 | –
– | Cc1ccc(CN2C(=O)CN(c3ccc(C)cc3)C2=O)cc1 | IC50 [3]: > 100 µM; IC50 [5]: > 100 µM
1050 | COc1ccc(-n2sc(=O)n(Cc3ccc(F)cc3)c2=O)cc1 | –
335 | O=c1sn(-c2cccc(Cl)c2)c(=O)n1Cc1ccccc1 | –
6660 | CC(C)Cn1c(=O)sn(C(C)(C)C)c1=O | solubility [2]: soluble
183 | O=c1sn(-c2ccc(Cl)cc2)c(=O)n1Cc1ccccc1 | –
380 | O=c1sn(-c2ccccc2)c(=O)n1Cc1ccc(F)cc1 | –
2020 | CCCCn1sc(=O)n(Cc2ccc(F)cc2)c1=O | –
– | CCCCn1c(=O)sn(CC)c1=O | Activity [4]: inactive; solubility [2]: soluble
2170 | Cc1ccc(-n2sc(=O)n(Cc3ccc(Cl)cc3)c2=O)cc1 | –
4110 | CCCCn1sc(=O)n(CCCC)c1=O | solubility [2]: soluble
1780 | COc1ccc(Cn2c(=O)sn(-c3ccc(C)cc3)c2=O)cc1 | IC50 [3]: 0.176 µM
481 | O=c1sn(-c2ccc(Cl)c(Cl)c2)c(=O)n1Cc1ccc(F)cc1 | –
564 | O=c1sn(-c2ccc(Cl)cc2)c(=O)n1Cc1ccc(F)cc1 | –
2540 | CCCCn1sc(=O)n(CC(C)C)c1=O | solubility [2]: soluble
286 | O=c1sn(-c2cccc(C(F)(F)F)c2)c(=O)n1Cc1ccccc1 | –
204 | O=c1sn(-c2cccc(C(F)(F)F)c2)c(=O)n1Cc1ccc(F)cc1 | –
665 | CCn1sc(=O)n(CCOC)c1=O | Activity [4]: inactive
679 | Cc1ccc(-n2sc(=O)n(Cc3cccc(C)c3)c2=O)cc1 | –
